Experimental data taken from ChEMBL document CHEMBL1126564, “Synthesis and antimicrobial evaluation of a series of 7-[3-amino (or aminomethyl)-4-aryl (or cyclopropyl)-1-pyrrolidinyl]-4-quinolone- and -1,8-naphthyridone-3-carboxylic acids” (1993).
In brackets after ≈: the same amount, converted by molar mass.

Assays:
Format in all cases: functional
Staphylococcus aureus [1] = test: Minimum inhibitory concentration against Staphylococcus aureus H-228
Method in brief: (§1)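 Standard microdilution method against a panel of five Gram-negative and five Gram-positive bacterial strains. The MIC (µg/mL) was recorded for each strain.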

Klebsiella pneumoniae = test: Minimum inhibitory concentration against Klebsiella pneumoniae MGH-2; method in brief: as §1
Pseudomonas aeruginosa = test: Minimum inhibitory concentration against Pseudomonas aeruginosa UI-18; method in brief: as §1
Streptococcus pneumoniae = test: Minimum inhibitory concentration against Streptococcus pneumoniae SV-1; method in brief: as §1
Enterococcus faecalis = test: Minimum inhibitory concentration against […] MGH-2; method in brief: as §1
Staphylococcus aureus [2] = test: Minimum inhibitory concentration against Staphylococcus aureus UC-76; method in brief: as §1
Escherichia coli = test: Minimum inhibitory concentration against Escherichia coli Vogel; method in brief: as §1
Streptococcus pyogenes = test: Minimum inhibitory concentration against Streptococcus pyogenes C-203; method in brief: as §1
Providencia rettgeri = test: Minimum inhibitory concentration against Providencia rettgeri M-1771; method in brief: as §1
Enterobacter cloacae = test: Minimum inhibitory concentration against […] MA-2646; method in brief: as §1
[3] = Staphylococcus aureus, read-out: MIC
[4] = Klebsiella pneumoniae, read-out: MIC
[5] = Pseudomonas aeruginosa, read-out: MIC
[6] = Streptococcus pneumoniae, read-out: MIC
[7] = Enterococcus faecalis, read-out: MIC
[8] = Escherichia coli, read-out: MIC
[9] = Streptococcus pyogenes, read-out: MIC
[10] = Providencia rettgeri, read-out: MIC
[11] = Enterobacter cloacae, read-out: MIC

Row | Structure (SMILES) | MIC (Staphylococcus aureus [1]; [3]) | MIC (Klebsiella pneumoniae; [4]) | MIC (Pseudomonas aeruginosa; [5]) | MIC (Streptococcus pneumoniae; [6]) | MIC (Enterococcus faecalis; [7]) | MIC (Staphylococcus aureus [2]; [3]) | MIC (Escherichia coli; [8]) | MIC (Streptococcus pyogenes; [9]) | MIC (Providencia rettgeri; [10]) | MIC (Enterobacter cloacae; [11]) | MIC (Staphylococcus aureus [1]) | MIC (Klebsiella pneumoniae) | MIC (Streptococcus pneumoniae) | MIC (Enterococcus faecalis) | MIC (Staphylococcus aureus [2]) | MIC (Escherichia coli) | MIC (Streptococcus pyogenes) | MIC (Providencia rettgeri) | MIC (Enterobacter cloacae) | MIC (Pseudomonas aeruginosa)
1 | NCC1CN(c2c(F)cc3c(=O)c(C(=O)O)cn(C4CC4)c3c2F)CC1c1ccco1 (stereo not given) | 0.025 µg/mL (≈ 0.0582 µM) | 0.1 µg/mL (≈ 0.233 µM) | 0.4 µg/mL (≈ 0.931 µM) | 0.006 µg/mL (≈ 0.014 µM) | 0.013 µg/mL (≈ 0.0303 µM) | 0.003 µg/mL (≈ 0.00699 µM) | 0.05 µg/mL (≈ 0.116 µM) | 0.013 µg/mL (≈ 0.0303 µM) | 0.1 µg/mL (≈ 0.233 µM) | 0.05 µg/mL (≈ 0.116 µM) |  |  |  |  |  |  |  |  |  | 
2 | COc1ccccc1C1CN(c2nc3c(cc2F)c(=O)c(C(=O)O)cn3C2CC2)CC1N (cis isomer) |  |  | > 3.1 µg/mL |  |  |  |  |  |  |  | 0.4 µg/mL (≈ 0.912 µM) | 1.6 µg/mL (≈ 3.65 µM) | 0.8 µg/mL (≈ 1.82 µM) | 0.8 µg/mL (≈ 1.82 µM) | 0.2 µg/mL (≈ 0.456 µM) | 0.8 µg/mL (≈ 1.82 µM) | 1.6 µg/mL (≈ 3.65 µM) | 3.1 µg/mL (≈ 7.07 µM) | 0.8 µg/mL (≈ 1.82 µM) | 
3 | NC1CN(c2nc3c(cc2F)c(=O)c(C(=O)O)cn3C2CC2)CC1c1ccc(O)cc1 (trans isomer) | 0.4 µg/mL (≈ 0.942 µM) | 0.2 µg/mL (≈ 0.471 µM) | 1.6 µg/mL (≈ 3.77 µM) | 0.2 µg/mL (≈ 0.471 µM) | 0.1 µg/mL (≈ 0.236 µM) | 0.1 µg/mL (≈ 0.236 µM) | 0.1 µg/mL (≈ 0.236 µM) | 0.2 µg/mL (≈ 0.471 µM) | 0.4 µg/mL (≈ 0.942 µM) | 0.1 µg/mL (≈ 0.236 µM) |  |  |  |  |  |  |  |  |  | 
4 | NCc1cccc(C2CN(c3c(F)cc4c(=O)c(C(=O)O)cn(C5CC5)c4c3F)CC2CN)c1 (trans isomer) | 1.6 µg/mL (≈ 3.42 µM) | 1.6 µg/mL (≈ 3.42 µM) | 6.3 µg/mL (≈ 13.4 µM) | 0.2 µg/mL (≈ 0.427 µM) | 0.8 µg/mL (≈ 1.71 µM) | 0.2 µg/mL (≈ 0.427 µM) | 1.6 µg/mL (≈ 3.42 µM) | 0.1 µg/mL (≈ 0.213 µM) | 3.1 µg/mL (≈ 6.62 µM) | 1.6 µg/mL (≈ 3.42 µM) |  |  |  |  |  |  |  |  |  | 
5 | Nc1c(F)c(N2CC(N)C(c3ccccc3)C2)c(F)c2c1c(=O)c(C(=O)O)cn2C1CC1 (stereo not given) | 0.013 µg/mL (≈ 0.0295 µM) | 0.05 µg/mL (≈ 0.114 µM) | 0.8 µg/mL (≈ 1.82 µM) | 0.05 µg/mL (≈ 0.114 µM) | 0.05 µg/mL (≈ 0.114 µM) | 0.006 µg/mL (≈ 0.0136 µM) | 0.025 µg/mL (≈ 0.0568 µM) | 0.1 µg/mL (≈ 0.227 µM) | 0.1 µg/mL (≈ 0.227 µM) | 0.025 µg/mL (≈ 0.0568 µM) |  |  |  |  |  |  |  |  |  | 
6 | NC1CN(c2cc3c(cc2F)c(=O)c(C(=O)O)cn3C2CC2)CC1C1CC1 (stereo not given) | 0.1 µg/mL (≈ 0.269 µM) | 0.05 µg/mL (≈ 0.135 µM) | 0.8 µg/mL (≈ 2.15 µM) | 0.1 µg/mL (≈ 0.269 µM) | 0.1 µg/mL (≈ 0.269 µM) | ≤ 0.025 µg/mL | 0.05 µg/mL (≈ 0.135 µM) | 0.1 µg/mL (≈ 0.269 µM) | 0.1 µg/mL (≈ 0.269 µM) | 0.1 µg/mL (≈ 0.269 µM) |  |  |  |  |  |  |  |  |  | 
7 | CN(C)c1ccc(C2CN(c3c(F)cc4c(=O)c(C(=O)O)cn(C5CC5)c4c3F)CC2N)cc1 (stereo not given) | 0.025 µg/mL (≈ 0.0534 µM) | 0.2 µg/mL (≈ 0.427 µM) | 3.1 µg/mL (≈ 6.62 µM) | 0.1 µg/mL (≈ 0.213 µM) | 0.1 µg/mL (≈ 0.213 µM) | 0.013 µg/mL (≈ 0.0277 µM) | 0.2 µg/mL (≈ 0.427 µM) | 0.1 µg/mL (≈ 0.213 µM) | 0.4 µg/mL (≈ 0.854 µM) | 0.2 µg/mL (≈ 0.427 µM) |  |  |  |  |  |  |  |  |  | 
8 | CCOC(=O)C1CC1C1CN(c2cc3c(cc2F)c(=O)c(C(=O)O)cn3C2CC2)CC1N (trans isomer) | 1.6 µg/mL (≈ 3.61 µM) | 0.4 µg/mL (≈ 0.902 µM) | 3.1 µg/mL (≈ 6.99 µM) | 0.8 µg/mL (≈ 1.8 µM) | 0.8 µg/mL (≈ 1.8 µM) | 0.2 µg/mL (≈ 0.451 µM) | 0.2 µg/mL (≈ 0.451 µM) | 0.8 µg/mL (≈ 1.8 µM) | 0.8 µg/mL (≈ 1.8 µM) | 0.2 µg/mL (≈ 0.451 µM) |  |  |  |  |  |  |  |  |  | 
9 | COc1ccc(C2CN(c3c(F)cc4c(=O)c(C(=O)O)cn(C5CC5)c4c3F)CC2N)cc1 (trans isomer) | 0.025 µg/mL (≈ 0.0549 µM) | 0.2 µg/mL (≈ 0.439 µM) | 1.6 µg/mL (≈ 3.51 µM) | 0.05 µg/mL (≈ 0.11 µM) | 0.1 µg/mL (≈ 0.22 µM) | 0.013 µg/mL (≈ 0.0285 µM) | 0.1 µg/mL (≈ 0.22 µM) | 0.05 µg/mL (≈ 0.11 µM) | 0.4 µg/mL (≈ 0.878 µM) | 0.1 µg/mL (≈ 0.22 µM) |  |  |  |  |  |  |  |  |  | 
10 | NCC1CN(c2nc3c(cc2F)c(=O)c(C(=O)O)cn3C2CC2)CC1c1ccc(N)cc1 (trans isomer) |  |  |  |  |  |  |  |  |  |  | 0.4 µg/mL (≈ 0.914 µM) | 0.2 µg/mL (≈ 0.457 µM) | 0.05 µg/mL (≈ 0.114 µM) | 0.1 µg/mL (≈ 0.229 µM) | 0.05 µg/mL (≈ 0.114 µM) | 0.2 µg/mL (≈ 0.457 µM) | 0.05 µg/mL (≈ 0.114 µM) | 0.4 µg/mL (≈ 0.914 µM) | 0.2 µg/mL (≈ 0.457 µM) | 1.6 µg/mL (≈ 3.66 µM)
11 | CC(C)c1ccc(C2CN(c3nc4c(cc3F)c(=O)c(C(=O)O)cn4C3CC3)CC2N)cc1 (trans isomer) | 0.2 µg/mL (≈ 0.444 µM) | 0.8 µg/mL (≈ 1.78 µM) | 6.3 µg/mL (≈ 14 µM) | 0.4 µg/mL (≈ 0.888 µM) | 0.4 µg/mL (≈ 0.888 µM) | 0.1 µg/mL (≈ 0.222 µM) | 0.4 µg/mL (≈ 0.888 µM) | 0.4 µg/mL (≈ 0.888 µM) | 1.6 µg/mL (≈ 3.55 µM) | 0.8 µg/mL (≈ 1.78 µM) |  |  |  |  |  |  |  |  |  | 
12 | NC1CN(c2c(F)cc3c(=O)c(C(=O)O)cn(C4CC4)c3c2F)CC1c1ccc(Cl)c(Cl)c1 (trans isomer) | 0.05 µg/mL (≈ 0.101 µM) | 0.2 µg/mL (≈ 0.405 µM) | 1.6 µg/mL (≈ 3.24 µM) | 0.1 µg/mL (≈ 0.202 µM) | 0.1 µg/mL (≈ 0.202 µM) | 0.013 µg/mL (≈ 0.0263 µM) | 0.1 µg/mL (≈ 0.202 µM) | 0.1 µg/mL (≈ 0.202 µM) | 0.2 µg/mL (≈ 0.405 µM) | 0.2 µg/mL (≈ 0.405 µM) |  |  |  |  |  |  |  |  |  | 
13 | CCOC(=O)C1CC1C1CN(c2nc3c(cc2F)c(=O)c(C(=O)O)cn3C2CC2)CC1N (trans isomer) | 1.6 µg/mL (≈ 3.6 µM) | 3.1 µg/mL (≈ 6.97 µM) | 2.5 µg/mL (≈ 5.62 µM) | 1.6 µg/mL (≈ 3.6 µM) | 1.6 µg/mL (≈ 3.6 µM) | 0.4 µg/mL (≈ 0.9 µM) | 1.6 µg/mL (≈ 3.6 µM) | 1.6 µg/mL (≈ 3.6 µM) | 6.3 µg/mL (≈ 14.2 µM) | 1.6 µg/mL (≈ 3.6 µM) |  |  |  |  |  |  |  |  |  | 
